TCR CD3 inh – inhibitors of human TCR-CD3 interaction, primary screen, biochemical, fluorescence, TAMRA-labeled TCR probe | inhibition, % at 9.4 µM | 360,000 compounds, 0.37% hits | AID 651800, 2012; in the data active = inhibition above about 19%;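 note: recombinant mutant TCR 2C K166C tagged with TAMRA read by polarization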
ABHD4 inh – ABHD4 inhibitors, primary screen, biochemical, fluorescence polarization, mouse | purified mABHD4, FP-Rh probe fluorescence polarization | inhibition, % at 8.92 µM | 370,000 compounds, 0.54% hits;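 active = inhibition exceeding the mean over every tested compound plus 3 SD, cut at about 30% in these data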
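Doses – 8.92 µM, single dose · Material – wild-type mouse ABHD4 protein · Replication – single well per compound (singlicate) · Measure – percent inhibition of probe binding, normalized to plate controls · Schedule – 45 min compound pre-incubation plus 60 min probe step, 25 °C · Detection – fluorescence polarization with parallel and perpendicular emission, 525/598 nm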
HTRA1 inh – HTRA1 serine protease inhibitors, primary screen, biochemical, fluorescence polarization, HTS; 340,000 compounds, 0.5% hits; Q92743; recombinant HTRA1, FP-rhodamine activity-based probe; inhibition, % at 5.96 µM; in the data active = inhibition above about 36%
SIAE primary – human SIAE inhibitors, primary screen, biochemical, fluorescence polarization, FP-Rh probe, 1536-well HTS. Sialate O-acetylesterase (Homo sapiens), Q9HAT2. SIAE FP-Rh probe binding. inhibition, % at 9.66 µM. 370,000 compounds, 0.69% hits. AID 1053197, 2014;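 active = inhibition above a cutoff: mean of compounds within the control limits plus 3 SD of those, cut at about 17% in these data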
Target sequence (Q9HAT2 whole entry, looked up): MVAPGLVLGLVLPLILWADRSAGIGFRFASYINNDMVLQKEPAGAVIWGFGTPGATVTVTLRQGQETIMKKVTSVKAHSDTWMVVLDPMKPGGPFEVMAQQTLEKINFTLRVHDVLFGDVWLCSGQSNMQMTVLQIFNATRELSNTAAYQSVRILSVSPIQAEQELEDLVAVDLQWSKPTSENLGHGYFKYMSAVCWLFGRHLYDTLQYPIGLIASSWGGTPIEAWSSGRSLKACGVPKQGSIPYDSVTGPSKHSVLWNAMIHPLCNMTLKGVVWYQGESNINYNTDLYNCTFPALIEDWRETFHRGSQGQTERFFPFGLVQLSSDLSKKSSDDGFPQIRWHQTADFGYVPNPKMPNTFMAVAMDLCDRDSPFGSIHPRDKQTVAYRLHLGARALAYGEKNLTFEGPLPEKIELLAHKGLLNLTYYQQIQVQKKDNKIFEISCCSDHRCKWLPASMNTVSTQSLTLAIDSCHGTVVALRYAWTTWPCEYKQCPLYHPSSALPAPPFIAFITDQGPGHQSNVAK
PRMT1 FP inh – PRMT1 methyltransferase inhibitors, primary screen, biochemical, fluorescence polarization; recombinant PRMT1, activity-based probe fluorescence polarization; inhibition, % at 2.79 µM; 370,000 compounds, 1.3% hits; AID 652257, 2013; Protein arginine N-methyltransferase 1 (Homo sapiens), Q99873;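 active = inhibition above about 21% made by adding two undisclosed values, limit read from the data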
HTRA1 conf – HTRA1 protease inhibitors, retest, confirmation, biochemical, fluorescence polarization; shares compounds with HTRA1 inh; recombinant HTRA1, FP-rhodamine activity-based probe; inhibition, % at 5.96 µM; 1,600 compounds, 66% hits; AID 540248, 2011;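 active = mean inhibition over three repeats above a set limit taken from the earlier primary screen, cut at about 37% in these data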;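 note: inhibitors block probe binding so polarization drops and inhibition rises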
Of the large screens only hits and unclear results are named; the others gave an inactive call (follow-up assays come after a bar, where shown). Most compounds without a hit are left out; they make up all but 2.5% or so of the library.

CCOC(=O)c1c(NC(=O)C2C3C=CC(C3)C2C(=O)O)sc2c1CC(C)CC2 (stereo not given)	none
COc1ccc(NC(=O)/C(Cl)=C(/Cl)S(=O)Cc2ccc(Cl)cc2)cn1 (stereo not given)	PRMT1 FP inh 32
NS(=O)(=O)c1ccc(N=Nc2ccc(O)c3ncccc23)cc1	HTRA1 inh 52 | HTRA1 conf 37
Cc1cc(-c2csc(N)n2)c(C)n1CCC(C)C	HTRA1 inh 53 | HTRA1 conf 63
Cc1ccccc1C1C(C#N)=C2N=C(N)c3c(sc4c3CCCCC4)N2C2=C1C(=O)CCC2 (stereo not given)	HTRA1 inh 50 (no result: TCR CD3 inh, ABHD4 inh, SIAE primary, PRMT1 FP inh) | HTRA1 conf inactive
COc1ccc(/C=C2/SC(=S)N(Cc3ccccc3)C2=O)cc1O	none
O=[N+]([O-])c1ccc(O)c(C=Nc2ccc3nc(-c4ccccc4)[nH]c3c2)c1	none
COc1ccc(N2C(=O)CC(Sc3nc(C)cc(C)c3C#N)C2=O)cc1 (stereo not given)	none
COc1cc(C(Nc2ccc3c(c2)OCO3)C(=O)NC2CCCCC2)cc(OC)c1OC (stereo not given)	PRMT1 FP inh 25
CCC(c1nnnn1Cc1ccco1)N(CCN1CCOCC1)Cc1cc2cc(C)ccc2[nH]c1=O (stereo not given)	PRMT1 FP inh 21
C#Cc1ccc([C@H]2C=C(C(=O)O)O[C@@H](OCCCCO)C2)cc1	none
O=[N+]([O-])c1cccc(N=Cc2ccccc2)c1	none
COc1ccc(OCCCC(=O)Nc2ncn[nH]2)cc1	none
COc1ccc(-n2c(-c3ccc(Cl)cc3)c[nH]c2=S)cc1	PRMT1 FP inh 24
CCN1CCN(c2cc(N3CCN(C(=O)c4ccco4)CC3)c3c4c(onc24)-c2ccccc2C3=O)CC1	HTRA1 inh 70 (no result: TCR CD3 inh, ABHD4 inh, SIAE primary, PRMT1 FP inh)
O=C1CC(c2ccco2)CC(O)=C1C=Nc1cc(Cl)ccc1O (stereo not given)	none
CCOC(=O)N1C2CCC(C2)N1C(=O)OCC	none
CCn1c(C)cc(/C=C2\NC(=O)N(CC(=O)Nc3cccc(C)c3)C2=O)c1C	none
N#C/C(=C\c1ccc(O)c(O)c1)S(=O)(=O)c1ccccc1	SIAE primary 20
Cc1cccc(N=Nc2ccc(O)c3ncccc23)c1	HTRA1 inh 59 | HTRA1 conf 64
Cc1cc(C)c(NC(=O)CSc2nnc(CNC(=O)c3ccco3)o2)c(C)c1	none
COc1ccc2[nH]cc(S(=O)(=O)c3ccc(C)cc3)c2c1	none
O=S1(=O)N[C@H](Cc2ccccc2)COc2cc(N3CCOCC3)ccc21	none (no result: HTRA1 inh)
Oc1ccc(N=Nc2ccc3c(c2)OCCO3)c2ncccc12	HTRA1 inh 58 | HTRA1 conf 61
Cc1ccc2occ(C3NC(C(=O)O)CS3)c(=O)c2c1 (stereo not given)	none
c1ccc(COc2cccc(CNCc3cccnc3)c2)cc1	none
COc1ccc(N2C(=O)CC(N3CCOCC3)C2=O)cc1 (stereo not given)	PRMT1 FP inh 21
CCC(=O)NC(c1ccco1)c1cc(Cl)c2cccnc2c1O (stereo not given)	HTRA1 inh 56 | HTRA1 conf 64
CC(C)(Oc1ccc(Cl)cc1)C(=O)NCc1ccc(S(N)(=O)=O)cc1	none
C=CCN1CCc2c(cc(O)c(O)c2Br)[C@@H](c2ccccc2)C1	HTRA1 inh 51 | HTRA1 conf 68
CC1(C(=O)NS(=O)(=O)C2CC2)CCCN(C(=O)c2ccc(F)c(Cl)c2)C1 (stereo not given)	none (no result: HTRA1 inh)
CC(=O)NC(c1cc(Cl)c2cccnc2c1O)C(C)C (stereo not given)	HTRA1 inh 53 | HTRA1 conf 72
Cc1cc(C)cc(C(O)c2ncc(-c3cccc(F)c3)[nH]2)c1 (stereo not given)	none (no result: HTRA1 inh)
CC(C)n1cc(C(=O)N2CCCC(N3CCN(c4cccc(Cl)c4)CC3)C2)cn1 (stereo not given)	none
O=C1CC(Nc2ccccc2)C(=O)N1c1ccc(N2CCOCC2)cc1 (stereo not given)	none
Oc1c(Br)cc(C=Nc2ccc3nc(-c4ccccc4)[nH]c3c2)c(O)c1Br	ABHD4 inh 31, SIAE primary 18 (no result: HTRA1 inh)
O=C(NC1CCC1)c1ccc(C#Cc2cccc(F)c2)cn1	none (no result: TCR CD3 inh, HTRA1 inh)
CC1CC(C)CN(C(=O)c2ccc3c(c2NCCO)C(=O)c2ccccc2C3=O)C1 (stereo not given)	HTRA1 inh 41 | HTRA1 conf 53
COc1ccc(CC(=O)NCCC(C)C)cc1S(=O)(=O)N1CCOCC1	none
O=C(c1cc(COc2c(F)cccc2F)on1)N(Cc1ccccc1)CC1CC1	none
COc1ccccc1NC(=O)CSc1nnc(C)s1	none
Oc1c(Cl)cc(Oc2cc(Cl)c(O)c(CN3CCOCC3)c2)cc1CN1CCOCC1	none
Cc1ccccc1CC(=O)NCCN1CCOCC1	none
Cc1cc(Br)cn2c(Cc3ccccc3C(F)(F)F)c(-c3ccc(F)cc3)nc12	none (no result: HTRA1 inh)
CCC(=O)NC(c1ccc(OC)cc1)c1cc(Cl)c2cccnc2c1O (stereo not given)	HTRA1 inh 59 | HTRA1 conf 73
COc1cc(/C=N/NC(=O)c2cc3ccccc3cc2O)ccc1OCCN1CCCCC1	HTRA1 inh 48 | HTRA1 conf inactive
COc1cc(C(=S)N2CCCC2)cc(Cl)c1OCC(=O)Nc1ccc(C)cc1C	PRMT1 FP inh 22
COCCn1c(C)cc(/C=N/NC(=O)c2cc3ccccc3cc2O)c1C	HTRA1 inh 44 (no result: TCR CD3 inh, ABHD4 inh, SIAE primary, PRMT1 FP inh) | HTRA1 conf inactive
CCCCC(=O)NC(c1ccco1)c1cc(Cl)c2cccnc2c1O (stereo not given)	HTRA1 inh 59 | HTRA1 conf 65
COCCN=C1NC(=O)C(CC(=O)Nc2cccc(Cl)c2C)S1 (stereo not given)	PRMT1 FP inh 24 (no result: HTRA1 inh)
O=C(O)/C(=C\c1ccco1)NC(=O)c1ccc(Br)o1	none
O=C1CSC(=S)N1/N=C/C=C/c1ccccc1	PRMT1 FP inh 21
COc1ccc2c(c1)-c1nc(/N=C/c3ccc(O)cc3)sc1CC2	PRMT1 FP inh 36
Cc1ccc(C)c(N=Nc2ccc(O)c3ncccc23)c1	HTRA1 inh 52 | HTRA1 conf 66
O=C(Cc1cnc2ncnn2c1)N1CCc2c([nH]c3ccccc23)C1c1ccccn1 (stereo not given)	none
